Data published in article PMC7323835 (American Journal of Clinical Oncology, 2020).

Experiments:
rats = assay: GLP 28-day toxicology study in rats; format: in vivo, rat; conditions: highest dose tested in rats, 28-day GLP
[1] = Plasma pharmacokinetics of SLC-0111 after single and repeated dosing; format: in vivo, human; conditions: for AUC(0-t) / Tmax: human, plasma, oral; for AUC(0-t): AUC(0-24), Day 1, mean; for Tmax: range of cohort means
advanced solid tumors = assay: Tumor response; format: in vivo, human
How it was run: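 Patients with previously treated advanced solid tumours were enrolled in an open-label 3+3 escalation. The test compound was given as an oral liquid (100 mg/mL in lecithin/propylene glycol/PEG/TPGS vehicle) once daily, ≥2 h from meals, in 28-day cycles. CT/MRI was scored by RECIST v1.1 (CR/PR/SD/PD) every 8 weeks (±7 d) until progression, discontinuation or consent withdrawal. SD duration was counted in cycles.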

[2] = system: patients with previously treated, advanced solid tumors; assay: Phase 1 dose escalation study: safety and tolerability; format: in vivo, human

Compound: NS(=O)(=O)c1ccc(NC(=O)Nc2ccc(F)cc2)cc1 [SLC-0111, 4-[(4-fluorophenyl)carbamoyl]amino-benzene sulfonamide]
- Severe toxic dose in 10% (STD10) of treated rodents (rats): 500 mg/kg/day
- Day 28/Day 1 AUC(0-24) ratio ([1]; 500 mg/d): 2.01±0.879
- Day 28/Day 1 Cmax±SD ratio ([1]; 500 mg/d): 1.32±0.298
- Day 28/Day 1 AUC(0-24) ratio ([1]; 1000 mg/d): 1.47±1.42
- Day 28/Day 1 Cmax±SD ratio ([1]; 1000 mg/d): 1.17±1.02
- Day 28/Day 1 AUC(0-24) ratio ([1]; 2000 mg/d): 2.18±0.247
- Day 28/Day 1 Cmax±SD ratio ([1]; 2000 mg/d): 3.70±4.30
- Dose proportionality of exposure (in words) ([1]; Cmax and AUC(0-24), days 1 and 28, 500-2000 mg): generally dose proportional
- AUC(0-t) ([1]; 500 mg, 500 mg, N=3): 33000 ng·h/mL
- AUC(0-t) ([1]; 1000 mg, 1000 mg, N=3): 70000 ng·h/mL
- AUC(0-t) ([1]; 2000 mg, 2000 mg, N=2): 94000 ng·h/mL
- Tmax ([1]; Day 1, 500-2000 mg cohorts): 2.46 to 6.05 h
- Tmax ([1]; Day 28, 500-2000 mg cohorts): 2.61 to 5.02 h
- Objective responses (advanced solid tumors; all cohorts): no objective responses were observed
- Stable disease maintained, number of 28-day cycles (advanced solid tumors; cohort 1 (500 mg), one patient with sarcoma of spine): 10 cycles
- Stable disease up to cycle (advanced solid tumors; cohort 3 (2000 mg), one patient with colorectal cancer): ≤ 7
- Prolonged stable disease (SD), duration (advanced solid tumors; observed in 2 patients): > 24 weeks
- Dose-limiting toxicities (in words) ([2]; 500, 1000 and 2000 mg, cycle 1, 10 evaluable patients): No protocol defined DLTs were observed
- Hypophosphatemia, Grade of the grade 3-4 events (CTCAE) ([2]; Cohort 1 (500 mg)): 3
- Fatigue, Grade of the grade 3-4 events (CTCAE) ([2]; Cohort 2 (1000 mg)): 3
- Pulmonary embolism (SAE), Grade (CTCAE) ([2]; Cohort 2 (1000 mg)): 3
- Alanine Transaminase, Grade of the grade 3-4 events (CTCAE) ([2]; Cohort 3 (2000 mg)): 3
- Clostridium entercolitis (SAE), Grade (CTCAE) ([2]; Cohort 3 (2000 mg)): 3
- Fatigue, Grade of the grade 3-4 events (CTCAE) ([2]; Cohort 3 (2000 mg)): 3
- Hepatobiliary disorder (SAE), Grade (CTCAE) ([2]; Cohort 3 (2000 mg)): 3
- Hypophosphatemia, Grade of the grade 3-4 events (CTCAE) ([2]; Cohort 3 (2000 mg)): 3
- Total treatment emergent AEs reported over the course of the study ([2]; all cohorts, 17 patients): 184
- Treatment emergent AEs considered related to SLC-0111 ([2]; all cohorts, 17 patients): 91
- SAEs recorded across the entire study group ([2]; all cohorts, only hepatobiliary disorder drug related): Three
- Tolerability (in words) ([2]; doses of 1000 mg daily or below): generally well tolerated
- Maximum tolerated dose ([2]; doses up to 2000 mg daily): not established
- Recommended phase II dose (RP2D) ([2]; oral liquid formulation, once daily): 1000 mg/day
